The test system of series [1] is Mycobacterium tuberculosis. Description: Antimicrobial activity against Mycobacterium tuberculosis H37Rv ATCC 27294 after 5 days by Microplate Alamar blue assay. Type of series: functional. The conditions noted are these: H37Rv ATCC 27294, 120 h. The method, boiled down:
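M. tuberculosis H37Rv grown 24 h at 37 °C, 150 rpm, in Middlebrook 7H9 + 10% OADC, washed, set to 0.1 McFarland and diluted 1:25. Two-fold dilutions in 7H9, final […], 5 days at 37 °C. Resazurin (Alamar Blue)/10% Tween 80 added for 24 h. MIC is the lowest concentration preventing a blue-to-pink change. Triplicates averaged.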
(In general: Alamar Blue is a resazurin reagent that responds to reducing activity.)

A short description of series [2]: Cytotoxicity against human HepG2 cells after 24 hrs by MTT assay. It counts as cell-based. The conditions noted are these: read-out: MLD50. The method, boiled down:
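HepG2 cells kept in RPMI 1640 with 10% heat-inactivated FCS and gentamicin at 37 °C under 5% CO2. Seeded at 5 × 10^3 cells/well and allowed to adhere for 18 h. Exposed to compound at 200–25 μg/mL for 24 h, then MTT (5 mg/mL solution) for 3 h. Absorbance is taken as % of untreated control after background subtraction, and MLD50 is derived.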
A general note: Tetrazolium dyes change colour on reduction, which living cells bring about.

Series [3] can be described thus: Cytotoxicity against african green monkey BGMK cells after 24 hrs by MTT assay. It counts as cell-based. The conditions noted are these: chlorocebus aethiops, read-out: MLD50.
Series [4] in a line: Selectivity index, ratio of MDL50 for human HepG2 cells to MIC for Mycobacterium tuberculosis H37Rv ATCC 27294. It counts as functional.
Series [5] can be described thus: Selectivity index, ratio of MDL50 for african green monkey BGM cells to MIC for Mycobacterium tuberculosis H37Rv ATCC 27294. Type of series: functional.

Each structure is given as a SMILES string. Converted amounts (≈) assume the structure as drawn.

In general, MIC refers to the least concentration at which growth counts as inhibited.

As to `COc1cccc(-n2cc(CO)nn2)c1`, the MIC in series [1] was more than 100 µg/mL.

For `Cc1ccc(-n2cc(C=O)nn2)cc1`, the MIC in series [1] amounted to 66.7 µM.

In series [1], `COc1ccc(-n2cc(CO)nn2)cc1` had an MIC of more than 100 µg/mL.

For the compound `O=Cc1cn(-c2ccc(Cl)c(Cl)c2)nn1`, the minimal inhibitory concentration (MIC) in series [1] was determined as 207 µM.

Regarding `Cc1ccc(-n2cc(/C=N/NC(=O)c3ccncc3)nn2)cc1`, in series [1], the minimum inhibitory concentration (MIC) came to 4 µM. Besides, the values for the CC50 at 24 h in series [2] and in series [3] were 118 µg/mL (≈ 385 µM) and more than 1000 µg/mL, respectively. In addition, the Ratio in series [4] is on record as 94; in series [5], more than 800.

Take `OCc1cn(-c2ccc(Br)cc2)nn1`: the MIC in series [1] was more than 100 µg/mL.

For the compound `COc1ccccc1-n1cc(/C=N/NC(=O)c2ccncc2)nn1`, in series [1], the MIC amounted to 1.9 µM. The CC50 at 24 h in series [2] and in series [3] was more than 1000 µg/mL in each case. The Ratio in series [4] and in series [5] was more than 1612 in each case.

`C=Cc1cn(-c2ccc(Cl)c(Cl)c2)nn1` returned an MIC in series [1] of more than 100 µg/mL.

`O=C(N/N=C/c1cn(-c2ccc(F)cc2)nn1)c1ccncc1` gave an MIC in series [1] of 4 µM. Moreover, the CC50 at 24 h in series [2] and in series [3] was more than 1000 µg/mL in each case. The Ratio in series [4] and in series [5] was more than 800 throughout.

Consider `COc1ccccc1-n1cc(CO)nn1`, for which the MIC in series [1] was more than 100 µg/mL.

Compound `N#Cc1cccc(-n2cc(CO)nn2)c1` yielded an MIC in series [1] of more than 100 µg/mL.

Consider `OCc1cn(-c2cc(Cl)cc(Cl)c2)nn1`, for which the MIC in series [1] was more than 100 µg/mL.

The compound `FC(F)(F)c1cn(-c2cc(Cl)cc(Cl)c2)nn1` showed an MIC in series [1] of 177 µM.

As to `O=C(N/N=C/c1cn(-c2ccc(Cl)cc2)nn1)c1ccncc1`, the minimum inhibitory concentration (MIC) in series [1] was found to be 1.8 µM. The CC50 at 24 h in series [2] and in series [3] was more than 1000 µg/mL in each case. Moreover, the Ratio in series [4] and in series [5] was more than 1612 throughout.

In series [1], `O=[N+]([O-])c1ccc(-n2cc(CO)nn2)cc1` showed a minimum inhibitory concentration (MIC) of more than 100 µg/mL.

In series [1], `O=C(N/N=C/c1cn(-c2ccc(Cl)c(Cl)c2)nn1)c1ccncc1` yielded an MIC of 6.9 µM. Besides, the CC50 at 24 h in series [2] and in series [3] was more than 1000 µg/mL in each case. In addition, the Ratio in series [4] and in series [5] was more than 400 each time.

In turn, `Cc1cccc(-n2cc(CO)nn2)c1` displayed a minimum inhibitory concentration (MIC) in series [1] of more than 100 µg/mL.

For `OCc1cn(-c2ccc(Cl)c(Cl)c2)nn1`, in series [1], the MIC was more than 100 µg/mL.

Turning to `O=Cc1cn(-c2ccc(F)cc2)nn1`, the minimum inhibitory concentration (MIC) in series [1] came out at 131 µM.

Turning to `Cc1cccc(-n2cc(/C=N/NC(=O)c3ccncc3)nn2)c1`, the minimum inhibitory concentration (MIC) in series [1] came out at 2 µM. The CC50 at 24 h in series [2] was 124 µg/mL (≈ 405 µM); in series [3], 262 µg/mL (≈ 855 µM). Besides, the Ratio was determined as 200 in series [4] and 422 in series [5].

Regarding `O=Cc1cn(-c2ccc([N+](=O)[O-])cc2)nn1`, in series [1], inhibition of growth (MIC) required 115 µM.

`OCc1cn(-c2ccccc2Cl)nn1`: the MIC in series [1] is more than 100 µg/mL.

`COc1cccc(-n2cc(C=O)nn2)c1` returned an MIC in series [1] of 123 µM.

Compound `O=C(N/N=C/c1cn(-c2cccc(Cl)c2)nn1)c1ccncc1` came in with an MIC in series [1] of 1.8 µM. Besides, the CC50 at 24 h in series [2] and in series [3] was more than 1000 µg/mL in each case. Also, the Ratio in series [4] and in series [5] was more than 1612 in each case.

With `C=Cc1cn(-c2ccc([N+](=O)[O-])cc2)nn1`, in series [1], the MIC was more than 100 µg/mL.

`OCc1cn(-c2ccccc2)nn1` gave an MIC in series [1] of more than 100 µg/mL.

The compound `C=Cc1cn(-c2cc(Cl)ccc2Cl)nn1` registered an MIC in series [1] of 13 µM. The CC50 at 24 h in series [2] and in series [3] was more than 1000 µg/mL in each case. Further, the Ratio in series [4] and in series [5] was more than 321 each time.

For the compound `CO[C@H]1/C=C/O[C@@]2(C)Oc3c(C)c(O)c4c(O)c(c(/C=N/N5CCN(C)CC5)c(O)c4c3C2=O)NC(=O)/C(C)=C\C=C\[C@H](C)[C@H](O)[C@@H](C)[C@@H](O)[C@@H](C)[C@H](OC(C)=O)[C@@H]1C` [RIFAMPIN], inhibition of growth in series [1] (MIC) required 1.21 µM.

The compound `O=Cc1cn(-c2ccc(Cl)cc2)nn1` displayed an MIC in series [1] of 60.2 µM. Besides, the values for the CC50 at 24 h in series [2] and in series [3] were 71 µg/mL (≈ 342 µM) and 97 µg/mL (≈ 467 µM), respectively. For the same compound, the Ratio in series [4] stood at 6; in series [5] it was 8.

The compound `FCc1cn(-c2cc(Cl)cc(Cl)c2)nn1` displayed an MIC in series [1] of 406 µM.

In series [1], `Nc1nnc(-c2cccc(-n3cc(C(F)F)nn3)c2)s1` returned an MIC of 340 µM.

With `FCc1cn(-c2ccc(Br)cc2)nn1`, the MIC in series [1] came to 390 µM.

`OCc1cn(-c2ccc(Cl)cc2)nn1` came in with an MIC in series [1] of more than 100 µg/mL.

In series [1], `COc1ccc(-n2cc(/C=N/NC(=O)c3ccncc3)nn2)cc1` displayed an MIC of 7.7 µM. Besides, the CC50 at 24 h in series [2] and in series [3] was more than 1000 µg/mL each time. Moreover, the Ratio in series [4] and in series [5] was more than 400 in each case.

Regarding `COc1ccccc1-n1cc(C=O)nn1`, the MIC in series [1] stood at 246 µM.

In turn, `O=C(N/N=C/c1cn(-c2ccc([N+](=O)[O-])cc2)nn1)c1ccncc1` showed an MIC in series [1] of 1.8 µM. For the same compound, the CC50 at 24 h in series [2] and in series [3] was more than 1000 µg/mL each time. Moreover, the Ratio in series [4] and in series [5] was more than 1612 each time.

In turn, `C=Cc1cn(-c2ccccc2)nn1` showed an MIC in series [1] of more than 100 µg/mL.

On to `N#Cc1ccc(-n2cc(CO)nn2)cc1`, for which the MIC in series [1] is more than 100 µg/mL.

On to `O=Cc1cn(-c2cccc(Cl)c2)nn1`, for which the MIC in series [1] was 121 µM.

`N#Cc1ccc(-n2cc(CF)nn2)cc1` came in with an MIC in series [1] of more than 100 µg/mL.

In turn, `COC(=O)c1cn(-c2cc(Cl)cc(Cl)c2)nn1` displayed a minimal inhibitory concentration (MIC) in series [1] of more than 100 µg/mL.

`O=Cc1cn(-c2ccccc2)nn1`: the MIC in series [1] worked out at 144 µM.

`O=Cc1cn(-c2cc(Cl)ccc2Cl)nn1` came in with an MIC in series [1] of more than 100 µg/mL.

`OCc1cn(-c2ccc(F)cc2)nn1` registered an MIC in series [1] of more than 100 µg/mL.

Consider `O=C(N/N=C/c1cn(-c2cc(Cl)ccc2Cl)nn1)c1ccncc1`, for which the lowest concentration to inhibit growth in series [1] (MIC) was 3.4 µM. In addition, the CC50 at 24 h in series [2] and in series [3] was more than 1000 µg/mL each time. Moreover, the Ratio in series [4] and in series [5] was more than 800 in each case.

As to `N#Cc1cccc(-n2cc(C(F)F)nn2)c1`, 114 µM was the least that counted as inhibitory in series [1] (MIC).

Compound `COc1cccc(-n2cc(/C=N/NC(=O)c3ccncc3)nn2)c1` registered an MIC in series [1] of 3.8 µM. The CC50 at 24 h in series [3] was more than 1000 µg/mL. In series [5], the Ratio was more than 800.

As to `O=Cc1cn(-c2ccccc2Cl)nn1`, inhibition of growth in series [1] (MIC) required 241 µM.

Regarding `Cc1ccccc1-n1cc(C=O)nn1`, the MIC in series [1] was 267 µM.

As to `COc1ccc(-n2cc(C=O)nn2)cc1`, 123 µM was the least that counted as inhibitory in series [1] (MIC).

In series [1], `OCc1cn(-c2cc(Cl)ccc2Cl)nn1` showed an MIC of more than 100 µg/mL.

As for `FCc1cn(-c2cccc(Cl)c2)nn1`, the MIC in series [1] turned out to be 472 µM.

`O=C(N/N=C/c1cn(-c2ccccc2)nn1)c1ccncc1` gave an MIC in series [1] of 8.5 µM. The CC50 at 24 h in series [2] and in series [3] was more than 1000 µg/mL each time. The Ratio in series [4] and in series [5] was more than 400 throughout.

In series [1], `Cc1ccccc1-n1cc(CO)nn1` had an MIC of more than 100 µg/mL.

As for `O=C(N/N=C/c1cn(-c2ccccc2Cl)nn1)c1ccncc1`, inhibition of growth in series [1] (MIC) required 3.8 µM. For the same compound, the figures for the CC50 at 24 h in series [2] and in series [3] were 263 µg/mL (≈ 805 µM) and more than 1000 µg/mL, respectively. Further, the Ratio is given as 210 in series [4] and more than 800 in series [5].

In the case of `OCc1cn(-c2cccc(Cl)c2)nn1`, the MIC in series [1] is more than 100 µg/mL.

`FCc1cn(-c2ccc(Cl)cc2)nn1` returned an MIC in series [1] of 472 µM.

For the compound `Cc1cccc(-n2cc(C=O)nn2)c1`, in series [1], the MIC turned out to be 134 µM.

On to `NNC(=O)c1ccncc1` [ISONIAZID], for which the MIC in series [1] amounted to 0.437 µM.

In turn, `FC(F)c1cn(-c2cccc(Cl)c2)nn1` showed an MIC in series [1] of more than 100 µg/mL.

For `N#Cc1cccc(-n2cc(CF)nn2)c1`, the MIC in series [1] is more than 100 µg/mL.

`Nc1nnc(-c2cccc(-n3cc(CO)nn3)c2)s1` yielded an MIC in series [1] of more than 100 µg/mL.

In turn, `Cc1ccccc1-n1cc(/C=N/NC(=O)c2ccncc2)nn1` displayed an MIC in series [1] of 8.1 µM. In addition, the CC50 at 24 h in series [2] is 314 µg/mL (≈ 1030 µM); in series [3], more than 1000 µg/mL. Further, the results for the Ratio in series [4] and in series [5] were 126 and 400, respectively.

`C=Cc1cn(-c2ccc(Cl)cc2)nn1`: the lowest concentration to inhibit growth in series [1] (MIC) was 243 µM.

`Cc1ccc(-n2cc(CO)nn2)cc1`: the MIC in series [1] was more than 100 µg/mL.

With `C=Cc1cn(-c2ccccc2OC)nn1`, the MIC in series [1] is more than 100 µg/mL.

Compound `C=Cc1cn(-c2ccc(OC)cc2)nn1` had an MIC in series [1] of 244 µM.

Source of the values: ChEMBL document CHEMBL1821640, “Novel 1,2,3-triazole derivatives for use against Mycobacterium tuberculosis H37Rv (ATCC 27294) strain” (J Med Chem, 2011).
